# Results reported in ChEMBL document CHEMBL1129691, “Synthesis and structure-DNA binding relationship analysis of DNA triple-helix specific intercalators” (J Med Chem, 1996).
# Assays:
# Nucleic Acid [1] = test: Temperature (delta Tm) for DNA duplex denaturation evaluated by thermal melting; format: nucleic-acid assay
# Procedure, shortened: (§1)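 Thermal melting in PIPES buffer (0.01 M PIPES, 0.001 M EDTA, 0.2 M NaCl, pH 7.0). Duplex poly(dA·dT) and triplex poly(dT·dA·dT) are formed by adding DNA stock to buffer. Compound is added at a molar ratio of 0.3 per nucleic acid base (saturating). ΔTm = Tm(complex) − Tm(free DNA), estimated error ±0.5 °C.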
# Nucleic Acid [2] = test: Temperature (delta Tm) for DNA triplex to duplex and single stranded transitions [Poly(dT.dA.dT) to Poly(dA.dT) and Poly(dT)]; format: nucleic-acid assay; procedure, shortened: as §1
# [3] = PKa value of the N in quinoline ring is determined in 1-cm UV cell titreated with HCl or NaOH; format: physicochemical; details: buffer
# Procedure, shortened: (§2)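 UV-monitored pH titration with HCl or NaOH. Sample is dihydrobromide salt or free base (0.01 mM) in nanopure water with NaCl (4 mM) and EDTA (0.1 mM). UV-vis spectra (220-450 nm) recorded after each addition. pH range spans at least 2 units either side of pKa, at least two points per pH unit. Absorbance at the wavelength of greatest change is normalized and plotted against pH.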
# [4] = PKa value of the side chain terminal amino is determined in 1-cm UV cell titreated with HCl or NaOH; format: physicochemical; details: buffer; procedure, shortened: as §2
Structure (SMILES),ΔTm (Nucleic Acid [1]),ΔTm (Nucleic Acid [2]),pKa [3],pKa [4]
CN1CCN(c2cc(-c3ccc4ccccc4c3)nc3ccccc23)CC1,0.4 °C,19.1 °C,5.6,> 8
CNCCN(C)c1cc(-c2ccc3ccccc3c2)nc2ccccc12,0.2 °C,24.1 °C,6.2,> 8
CN(C)CCN(C)C(=O)c1cc(-c2ccc3ccccc3c2)nc2ccccc12,0 °C,2.1 °C,,
CN1CCN(c2cc(-c3ccc4c(ccc5ccccc54)c3)nc3ccccc23)CC1,0.3 °C,18.6 °C,,
Cc1ccc2cc(-c3cc(N4CCN(C)CC4)c4ccccc4n3)ccc2c1,0.4 °C,15.5 °C,,
Cc1ccc2cc(-c3cc(N(C)CCN(C)C)c4ccccc4n3)ccc2c1,0.4 °C,19 °C,,
CN(C)CCSc1cc(-c2ccc3ccccc3c2)nc2ccccc12,0.2 °C,18.6 °C,4.4,> 8
CN(C)CCNc1cc(-c2ccc3ccccc3c2)nc2ccccc12,5.5 °C,35.6 °C,7.1,> 8
CN(C)CCNc1cc(-c2cccc3ccccc23)nc2ccccc12,0.1 °C,1.9 °C,,
CN(C)CCN(C)c1cc(-c2cccs2)nc2ccccc12,0 °C,3 °C,,
CNCCN(C)c1cc(-c2ccc3c(c2)Nc2ccccc2S3)nc2ccccc12,1.5 °C,20.8 °C,,
Cc1ccc2cc(-c3cc(NCCN(C)C)c4ccccc4n3)ccc2c1,2.2 °C,32.9 °C,,
CNCCN(C)c1cc(-c2ccc3cc(C)ccc3c2)nc2ccccc12,0.5 °C,23 °C,,
CN(C)CCNc1cc(-c2ccccc2)nc2ccccc12,0.3 °C,11.9 °C,,
CN(C)CCNc1cc(-c2cccs2)nc2ccccc12,0.7 °C,9.4 °C,,
CN1CCN(c2cc(-c3ccccc3)nc3ccccc23)CC1,0 °C,3.2 °C,,
CN(C)CCNc1cc(-c2ccc3c(c2)Nc2ccccc2S3)nc2ccccc12,2.4 °C,33.1 °C,,
CN(C)CCNc1cc(-c2ccc3c(ccc4ccccc43)c2)nc2ccccc12,5.2 °C,35.3 °C,,
